Experiments:
K562 = test: Antiproliferative activity against human K562 cells assessed as reduction in cell viability after 48 hrs by MTT assay; assay type: functional, cell-based; details: K562, 48 h
HEL = test: Antiproliferative activity against HEL cells harboring JAK2 V617F mutant assessed as reduction in cell viability after 48 hrs by MTT assay; assay type: functional, cell-based; details: Homo sapiens
[1] = target: Tyrosine-protein kinase JAK2 (Homo sapiens, UniProt O60674); test: Inhibition of recombinant human JAK2 using Ulight-CAGAGAIETDKEYYTVKD as substrate measured after 60 mins by LANCE assay
Chain of Tyrosine-protein kinase JAK2 (O60674 whole entry): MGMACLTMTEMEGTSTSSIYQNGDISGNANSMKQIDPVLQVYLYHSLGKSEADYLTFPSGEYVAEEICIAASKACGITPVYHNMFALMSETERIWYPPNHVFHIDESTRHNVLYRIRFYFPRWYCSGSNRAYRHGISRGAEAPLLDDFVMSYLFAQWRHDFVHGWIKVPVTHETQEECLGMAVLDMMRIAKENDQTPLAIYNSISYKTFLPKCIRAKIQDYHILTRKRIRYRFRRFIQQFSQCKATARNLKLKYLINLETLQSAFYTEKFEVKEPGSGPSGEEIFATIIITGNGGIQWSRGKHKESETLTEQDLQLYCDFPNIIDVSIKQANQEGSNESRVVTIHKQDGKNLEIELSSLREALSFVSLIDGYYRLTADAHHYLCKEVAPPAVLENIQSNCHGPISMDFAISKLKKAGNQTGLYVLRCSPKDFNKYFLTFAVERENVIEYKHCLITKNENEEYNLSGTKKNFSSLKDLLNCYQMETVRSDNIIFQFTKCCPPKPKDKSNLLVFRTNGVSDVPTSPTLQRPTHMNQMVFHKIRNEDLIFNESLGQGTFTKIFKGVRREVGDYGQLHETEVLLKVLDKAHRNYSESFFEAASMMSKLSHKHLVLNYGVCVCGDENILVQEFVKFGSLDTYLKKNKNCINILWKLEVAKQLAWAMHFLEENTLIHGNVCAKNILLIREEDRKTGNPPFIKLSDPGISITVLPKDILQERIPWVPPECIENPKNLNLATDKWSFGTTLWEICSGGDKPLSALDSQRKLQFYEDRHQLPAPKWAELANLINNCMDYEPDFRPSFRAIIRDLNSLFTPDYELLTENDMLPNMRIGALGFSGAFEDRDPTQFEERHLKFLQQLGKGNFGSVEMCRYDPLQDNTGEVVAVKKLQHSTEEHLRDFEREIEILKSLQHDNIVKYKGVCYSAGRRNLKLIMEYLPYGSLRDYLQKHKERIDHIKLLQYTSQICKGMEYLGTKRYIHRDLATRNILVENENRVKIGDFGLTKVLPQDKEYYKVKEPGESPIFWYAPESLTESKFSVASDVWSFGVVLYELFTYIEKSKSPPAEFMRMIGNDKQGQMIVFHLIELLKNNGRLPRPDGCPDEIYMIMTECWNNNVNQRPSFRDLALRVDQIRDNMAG

Histone deacetylase = test: Inhibition of HDAC in human HeLa nuclear extract using Boc-Lys(acetyl)-AMC as substrate preincubated for 5 mins followed by substrate addition and measured after 30 mins by fluorescence assay; assay type: cell-based
MOLT-4 = test: Antiproliferative activity against human MOLT4 cells assessed as reduction in cell viability after 48 hrs by MTT assay; assay type: functional, cell-based; details: MOLT-4, 48 h
In short: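 Cells kept in RPMI1640 with 10% FBS at 37 °C, 5% CO2. Seeded and grown for 12 h, then exposed to a range of compound concentrations for 48 h. 0.5% MTT added for 4 h, formazan dissolved in DMSO, absorbance read at 570 nm.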

Jurkat = test: Antiproliferative activity against human Jurkat cells assessed as reduction in cell viability after 48 hrs by MTT assay; assay type: functional, cell-based
Histone deacetylase 2 = Histone deacetylase 2 (Homo sapiens, UniProt Q92769); test: Inhibition of HDAC2 (unknown origin) using Boc-Lys(acetyl)-AMC as substrate preincubated for 5 mins followed by substrate addition and measured after 30 mins by fluorescence assay
Chain of Histone deacetylase 2 (Q92769 whole entry): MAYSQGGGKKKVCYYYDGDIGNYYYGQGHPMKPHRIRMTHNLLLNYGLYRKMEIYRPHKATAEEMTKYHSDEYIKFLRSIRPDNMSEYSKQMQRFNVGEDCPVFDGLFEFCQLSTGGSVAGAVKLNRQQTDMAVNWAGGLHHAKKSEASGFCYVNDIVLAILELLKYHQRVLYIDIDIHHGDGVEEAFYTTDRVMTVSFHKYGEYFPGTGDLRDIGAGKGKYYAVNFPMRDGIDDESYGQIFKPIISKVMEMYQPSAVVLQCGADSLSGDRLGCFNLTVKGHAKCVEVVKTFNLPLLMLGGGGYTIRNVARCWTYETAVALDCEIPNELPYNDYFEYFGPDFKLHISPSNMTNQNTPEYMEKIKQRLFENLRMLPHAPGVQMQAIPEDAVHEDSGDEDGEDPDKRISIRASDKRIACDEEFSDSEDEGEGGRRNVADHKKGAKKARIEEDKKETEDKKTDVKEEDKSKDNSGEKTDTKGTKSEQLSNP

[2] = target: T1, Protein deacetylase HDAC6 (Homo sapiens, UniProt Q9UBN7); test: Inhibition of HDAC6 (unknown origin) using Boc-Lys(acetyl)-AMC as substrate preincubated for 5 mins followed by substrate addition and measured after 30 mins by fluorescence assay
T1 sequence (Q9UBN7 whole entry): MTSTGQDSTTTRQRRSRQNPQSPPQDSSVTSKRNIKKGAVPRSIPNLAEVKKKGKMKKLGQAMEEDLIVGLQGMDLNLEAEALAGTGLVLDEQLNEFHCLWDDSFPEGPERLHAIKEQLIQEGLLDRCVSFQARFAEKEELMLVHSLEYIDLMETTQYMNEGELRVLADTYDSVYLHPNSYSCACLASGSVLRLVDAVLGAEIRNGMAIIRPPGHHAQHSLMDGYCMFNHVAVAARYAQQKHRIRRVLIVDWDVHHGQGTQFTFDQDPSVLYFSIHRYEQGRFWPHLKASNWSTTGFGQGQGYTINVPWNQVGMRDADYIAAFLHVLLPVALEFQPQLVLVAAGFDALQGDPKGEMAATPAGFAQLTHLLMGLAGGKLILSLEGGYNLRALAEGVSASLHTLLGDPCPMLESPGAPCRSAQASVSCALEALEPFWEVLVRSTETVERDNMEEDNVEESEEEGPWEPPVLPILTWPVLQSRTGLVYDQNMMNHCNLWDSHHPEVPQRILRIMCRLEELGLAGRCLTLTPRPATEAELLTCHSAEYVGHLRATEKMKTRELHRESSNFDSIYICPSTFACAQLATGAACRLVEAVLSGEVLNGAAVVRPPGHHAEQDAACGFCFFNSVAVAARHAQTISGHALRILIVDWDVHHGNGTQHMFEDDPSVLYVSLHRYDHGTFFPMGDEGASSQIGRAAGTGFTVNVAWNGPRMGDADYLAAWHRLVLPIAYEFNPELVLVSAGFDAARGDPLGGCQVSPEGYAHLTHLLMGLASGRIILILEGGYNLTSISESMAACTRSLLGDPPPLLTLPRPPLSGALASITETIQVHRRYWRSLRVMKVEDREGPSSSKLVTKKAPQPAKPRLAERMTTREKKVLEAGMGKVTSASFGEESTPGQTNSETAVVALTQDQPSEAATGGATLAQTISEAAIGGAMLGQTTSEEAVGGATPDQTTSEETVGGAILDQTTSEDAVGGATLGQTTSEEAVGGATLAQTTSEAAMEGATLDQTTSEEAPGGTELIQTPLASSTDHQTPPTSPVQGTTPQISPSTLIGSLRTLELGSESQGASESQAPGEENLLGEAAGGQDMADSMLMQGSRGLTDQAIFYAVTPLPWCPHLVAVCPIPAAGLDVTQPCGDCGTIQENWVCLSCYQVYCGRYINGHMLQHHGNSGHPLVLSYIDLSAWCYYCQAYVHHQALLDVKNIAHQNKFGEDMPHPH

Histone deacetylase 8 = target: T2, Histone deacetylase 8 (Homo sapiens, UniProt Q9BY41); test: Inhibition of HDAC8 (unknown origin) using Boc-Lys(trifluoroacetyl)-AMC as substrate preincubated for 5 mins followed by substrate addition and measured after 30 mins by fluorescence assay
T2 sequence (Q9BY41 whole entry): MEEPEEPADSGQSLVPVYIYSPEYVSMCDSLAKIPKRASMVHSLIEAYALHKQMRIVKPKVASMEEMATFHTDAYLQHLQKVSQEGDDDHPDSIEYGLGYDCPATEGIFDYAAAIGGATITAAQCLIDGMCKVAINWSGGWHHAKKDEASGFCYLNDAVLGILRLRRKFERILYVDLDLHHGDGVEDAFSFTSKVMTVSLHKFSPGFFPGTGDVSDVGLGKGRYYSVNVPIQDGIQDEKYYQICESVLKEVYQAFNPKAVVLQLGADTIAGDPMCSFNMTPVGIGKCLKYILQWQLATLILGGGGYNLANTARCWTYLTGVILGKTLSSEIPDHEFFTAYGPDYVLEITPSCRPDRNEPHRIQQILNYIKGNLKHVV

[3] = target: Histone deacetylase (Homo sapiens) (UniProt Q13547+O15379+Q9UBN7+Q92769+Q9UQL6+Q8WUI4+Q9BY41+Q96DB2+P56524+Q9UKV0+Q969S8); test: Potency index, ratio of SAHA IC50 to test compound IC50 for inhibition of HDAC in human HeLa cell nuclear extract; assay type: cell-based
In short: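 HeLa cell nuclear extract was incubated with serial concentrations of compound for 5 min at 37 °C. Boc-Lys(acetyl)-AMC substrate was added for 30 min at 37 °C, then developer containing trypsin and TSA for 20 min. Fluorescence was read at ex 390/em 460 nm against control wells.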

[4] = target: Tyrosine-protein kinase JAK1 (Homo sapiens, UniProt P23458); test: Inhibition of recombinant human JAK1 using Ulight-CAGAGAIETDKEYYTVKD as substrate measured after 60 mins by LANCE assay
Chain of Tyrosine-protein kinase JAK1 (P23458 whole entry): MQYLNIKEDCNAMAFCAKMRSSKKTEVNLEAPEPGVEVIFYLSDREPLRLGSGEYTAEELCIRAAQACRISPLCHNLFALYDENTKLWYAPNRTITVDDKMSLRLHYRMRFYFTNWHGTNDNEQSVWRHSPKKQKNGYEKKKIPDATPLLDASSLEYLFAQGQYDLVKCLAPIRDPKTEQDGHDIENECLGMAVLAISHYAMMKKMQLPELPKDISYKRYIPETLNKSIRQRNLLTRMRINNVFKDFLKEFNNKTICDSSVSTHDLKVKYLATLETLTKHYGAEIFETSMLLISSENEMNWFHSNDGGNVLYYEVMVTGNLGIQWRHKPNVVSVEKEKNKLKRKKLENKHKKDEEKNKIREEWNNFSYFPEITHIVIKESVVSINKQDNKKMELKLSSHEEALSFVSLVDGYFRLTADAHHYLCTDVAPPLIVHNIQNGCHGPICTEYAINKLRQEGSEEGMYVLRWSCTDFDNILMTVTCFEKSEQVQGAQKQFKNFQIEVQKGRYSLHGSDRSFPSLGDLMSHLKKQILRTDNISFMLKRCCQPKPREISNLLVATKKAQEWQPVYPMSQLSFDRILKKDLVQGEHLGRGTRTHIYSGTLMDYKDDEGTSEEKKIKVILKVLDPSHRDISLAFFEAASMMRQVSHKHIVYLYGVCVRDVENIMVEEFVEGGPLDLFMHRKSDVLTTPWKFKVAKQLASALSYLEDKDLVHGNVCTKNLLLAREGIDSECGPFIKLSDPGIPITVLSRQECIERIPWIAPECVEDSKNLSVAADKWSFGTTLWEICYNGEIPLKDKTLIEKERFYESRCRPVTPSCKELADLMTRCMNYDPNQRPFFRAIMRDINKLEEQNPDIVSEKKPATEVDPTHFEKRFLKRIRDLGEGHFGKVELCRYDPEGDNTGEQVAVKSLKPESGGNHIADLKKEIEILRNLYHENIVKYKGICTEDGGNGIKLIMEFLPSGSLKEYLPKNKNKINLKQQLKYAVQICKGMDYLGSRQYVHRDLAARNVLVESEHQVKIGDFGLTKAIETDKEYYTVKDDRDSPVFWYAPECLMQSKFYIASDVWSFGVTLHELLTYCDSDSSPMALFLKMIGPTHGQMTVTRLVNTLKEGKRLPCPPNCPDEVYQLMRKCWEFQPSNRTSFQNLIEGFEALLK
In short: (§1)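 Human recombinant JAK enzyme assays run by a contract lab. IC50 was taken from a non-linear curve fit, with all parameters allowed to float. Assays were run in replicate (n>2) and reported as mean ± SD.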

[5] = target: T3, Tyrosine-protein kinase JAK3 (Homo sapiens, UniProt P52333); test: Inhibition of recombinant human JAK3 using Ulight-CAGAGAIETDKEYYTVKD as substrate measured after 60 mins by LANCE assay
T3 sequence (P52333 whole entry): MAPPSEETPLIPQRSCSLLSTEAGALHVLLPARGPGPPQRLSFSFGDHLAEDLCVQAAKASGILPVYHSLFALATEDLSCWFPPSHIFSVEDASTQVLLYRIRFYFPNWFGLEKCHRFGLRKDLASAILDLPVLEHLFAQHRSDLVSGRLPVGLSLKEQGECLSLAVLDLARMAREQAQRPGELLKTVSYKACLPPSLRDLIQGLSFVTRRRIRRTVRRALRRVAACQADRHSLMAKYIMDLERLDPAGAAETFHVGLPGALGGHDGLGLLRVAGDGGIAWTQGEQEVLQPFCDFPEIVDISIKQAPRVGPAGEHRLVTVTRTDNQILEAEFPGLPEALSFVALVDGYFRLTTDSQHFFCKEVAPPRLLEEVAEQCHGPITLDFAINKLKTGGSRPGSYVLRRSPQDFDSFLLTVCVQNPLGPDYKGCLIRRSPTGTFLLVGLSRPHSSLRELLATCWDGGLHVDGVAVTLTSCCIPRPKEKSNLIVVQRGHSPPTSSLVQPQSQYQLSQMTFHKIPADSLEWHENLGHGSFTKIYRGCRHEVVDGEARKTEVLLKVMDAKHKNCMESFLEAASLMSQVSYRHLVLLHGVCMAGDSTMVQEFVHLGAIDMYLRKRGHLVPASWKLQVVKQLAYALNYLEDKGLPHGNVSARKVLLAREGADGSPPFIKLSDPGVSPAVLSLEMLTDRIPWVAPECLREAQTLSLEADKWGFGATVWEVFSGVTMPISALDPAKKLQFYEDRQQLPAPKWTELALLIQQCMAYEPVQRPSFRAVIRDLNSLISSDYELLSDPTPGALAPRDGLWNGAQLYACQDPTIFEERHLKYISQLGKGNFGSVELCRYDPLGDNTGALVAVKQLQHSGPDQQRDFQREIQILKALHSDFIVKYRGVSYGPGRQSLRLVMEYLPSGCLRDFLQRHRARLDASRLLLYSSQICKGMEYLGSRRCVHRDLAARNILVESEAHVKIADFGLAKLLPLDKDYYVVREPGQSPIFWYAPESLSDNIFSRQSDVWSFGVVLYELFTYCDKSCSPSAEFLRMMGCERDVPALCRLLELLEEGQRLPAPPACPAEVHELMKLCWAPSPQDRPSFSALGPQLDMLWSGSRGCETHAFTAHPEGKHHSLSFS

[6] = target: Non-receptor tyrosine-protein kinase TYK2 (Homo sapiens, UniProt P29597); test: Inhibition of recombinant human TYK2 using Ulight-CAGAGAIETDKEYYTVKD as substrate measured after 60 mins by LANCE assay; in short: as §1
Chain of Non-receptor tyrosine-protein kinase TYK2 (P29597 whole entry): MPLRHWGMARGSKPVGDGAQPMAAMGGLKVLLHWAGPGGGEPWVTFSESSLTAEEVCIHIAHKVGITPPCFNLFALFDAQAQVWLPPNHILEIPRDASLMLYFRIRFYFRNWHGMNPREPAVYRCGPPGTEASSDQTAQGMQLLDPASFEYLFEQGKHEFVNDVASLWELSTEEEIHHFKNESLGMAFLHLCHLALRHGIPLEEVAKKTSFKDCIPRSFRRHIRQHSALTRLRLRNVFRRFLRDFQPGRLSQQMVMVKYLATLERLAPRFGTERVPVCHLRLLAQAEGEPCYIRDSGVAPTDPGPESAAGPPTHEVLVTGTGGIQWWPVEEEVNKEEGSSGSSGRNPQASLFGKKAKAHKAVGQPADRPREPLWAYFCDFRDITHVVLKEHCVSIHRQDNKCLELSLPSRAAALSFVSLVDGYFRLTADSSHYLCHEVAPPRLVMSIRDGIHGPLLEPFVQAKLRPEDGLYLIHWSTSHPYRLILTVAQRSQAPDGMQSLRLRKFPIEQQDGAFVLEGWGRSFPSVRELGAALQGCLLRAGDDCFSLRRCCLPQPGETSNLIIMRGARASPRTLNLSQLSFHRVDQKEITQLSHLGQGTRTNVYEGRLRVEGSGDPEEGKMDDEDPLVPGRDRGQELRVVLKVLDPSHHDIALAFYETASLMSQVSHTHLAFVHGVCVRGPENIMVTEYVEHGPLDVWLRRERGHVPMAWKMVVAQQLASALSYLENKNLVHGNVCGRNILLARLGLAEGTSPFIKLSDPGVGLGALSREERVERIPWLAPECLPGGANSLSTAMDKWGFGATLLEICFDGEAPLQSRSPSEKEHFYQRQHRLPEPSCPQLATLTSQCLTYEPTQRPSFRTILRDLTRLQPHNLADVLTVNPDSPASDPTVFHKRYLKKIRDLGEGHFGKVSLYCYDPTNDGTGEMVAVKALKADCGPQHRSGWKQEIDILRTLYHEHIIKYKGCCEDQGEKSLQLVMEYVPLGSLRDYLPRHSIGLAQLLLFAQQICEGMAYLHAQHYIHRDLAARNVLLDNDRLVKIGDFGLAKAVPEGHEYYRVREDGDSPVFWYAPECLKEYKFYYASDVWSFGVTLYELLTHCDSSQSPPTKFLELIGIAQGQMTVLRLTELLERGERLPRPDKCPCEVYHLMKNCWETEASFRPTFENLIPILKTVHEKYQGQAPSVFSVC

| SMILES | IC50 (K562) | IC50 (HEL) | IC50 [1] | IC50 (Histone deacetylase) | IC50 (MOLT-4) | IC50 (Jurkat) | IC50 (Histone deacetylase 2) | IC50 [2] | IC50 (Histone deacetylase 8) | Ratio IC50 [3] | IC50 [4] | IC50 [5] | IC50 [6] |
| --- | --- | --- | --- | --- | --- | --- | --- | --- | --- | --- | --- | --- | --- |
| O=C(CCCCCCn1cc(Nc2ncc(Cl)c(Nc3ccccc3)n2)cn1)NO | 420 nM | 180 nM | 12 nM | 19 nM | 160 nM | 90 nM |  |  |  |  |  |  |  |
| CCCNc1nc(Nc2cnn(CCCCCCC(=O)NO)c2)ncc1Cl |  |  | 30 nM | 26 nM |  |  |  |  |  |  |  |  |  |
| O=C(CCn1cc(Nc2ncc(Cl)c(Nc3ccc(F)cc3)n2)cn1)NO |  |  | 22 nM | > 10000 nM |  |  |  |  |  |  |  |  |  |
| CNc1nc(Nc2cnn(CCCCCCC(=O)NO)c2)ncc1C(F)(F)F |  |  | 85 nM | 37 nM |  |  |  |  |  |  |  |  |  |
| O=C(CCCCn1cc(Nc2ncc(Cl)c(Nc3ccc(F)cc3)n2)cn1)NO |  |  | 46 nM | 569 nM |  |  | 1400 nM | 310 nM | 5100 nM |  |  |  |  |
| O=C(CCCCCn1cc(Nc2ncc(Cl)c(Nc3cccc(Cl)c3)n2)cn1)NO | 580 nM | 80 nM | 7 nM | 4 nM | 80 nM | 50 nM |  |  |  |  |  |  |  |
| O=C(NO)c1ccc(Cn2cc(Nc3ncc(Cl)c(Nc4ccc(F)cc4)n3)cn2)cc1 |  |  | 21 nM | 62 nM |  |  | 730 nM | 13 nM | 120 nM |  |  |  |  |
| CNc1nc(Nc2cnn(CCCCCC(=O)NO)c2)ncc1Cl |  |  | 36 nM | 104 nM |  |  |  |  |  |  |  |  |  |
| O=C(CCCn1cc(Nc2ncc(Cl)c(Nc3ccc(F)cc3)n2)cn1)NO |  |  | 10 nM | > 10000 nM |  |  |  |  |  |  |  |  |  |
| O=C(CCCCCCn1cc(Nc2ncc(F)c(Nc3ccc(F)cc3)n2)cn1)NO |  |  | > 100 nM | 3 nM |  |  |  |  |  | > 50 |  |  |  |
| O=C(CCCCCCn1cc(Nc2ncc(C(F)(F)F)c(Nc3ccc(F)cc3)n2)cn1)NO | 480 nM | 420 nM | > 100 nM | 41 nM | 240 nM |  |  |  |  |  |  |  |  |
| O=C(CCCCCCn1cc(Nc2ncc(Cl)c(N3CCOCC3)n2)cn1)NO | 910 nM | 470 nM | 20 nM | 37 nM | 320 nM | 170 nM |  |  |  |  |  |  |  |
| O=C(CCCCCCn1cc(Nc2nccc(Nc3ccc(F)cc3)n2)cn1)NO |  |  | > 100 nM | 18 nM |  |  |  |  |  |  |  |  |  |
| O=C(CCCCCCn1cc(Nc2ncc(Cl)c(N3CCCCC3)n2)cn1)NO |  |  | 50 nM | 40 nM |  |  |  |  |  |  | 30 nM | 3.7 nM | 60 nM |
| O=C(CCCCCCn1cc(Nc2ncc(Cl)c(Nc3ccccc3Cl)n2)cn1)NO | 860 nM | 340 nM | 46 nM | 10 nM | 510 nM | 250 nM |  |  |  |  |  |  |  |
| O=C(CCCCCCCn1cc(Nc2ncc(Cl)c(Nc3ccc(F)cc3)n2)cn1)NO |  |  | 61 nM | 38 nM |  |  | 430 nM | 300 nM | 1700 nM |  |  |  |  |
| O=C(CCCCCCn1cc(Nc2ncc(Cl)c(NC3CC3)n2)cn1)NO | 380 nM | 80 nM |  | 13 nM | 150 nM | 50 nM |  |  |  |  | 14 nM | 2 nM | 12 nM |
| O=C(/C=C/c1ccc(Cn2cc(Nc3ncc(Cl)c(Nc4ccc(F)cc4)n3)cn2)cc1)NO | 1030 nM | 600 nM | 43 nM | 144 nM | 330 nM | 150 nM | 1000 nM | 63 nM | 14100 nM |  |  |  |  |
| O=C(CCCCCn1cc(Nc2ncc(Cl)c(Nc3ccccc3Cl)n2)cn1)NO | 1810 nM | 430 nM | 18 nM | 18 nM | 630 nM | 310 nM |  |  |  |  |  |  |  |
| O=C(CCCCCn1cc(Nc2ncc(Cl)c(Nc3ccc(F)cc3)n2)cn1)NO | 420 nM | 150 nM | 5 nM | 26 nM | 120 nM | 60 nM |  |  |  |  |  |  |  |
